Data: ChEMBL document CHEMBL1926556, “Synthesis and biological activities of 2-[(heteroaryl)methyl]imidazolines” (Bioorg Med Chem, 2012)
Each block holds one compound with its values, some of them ahead of it. Calls of active or inactive are those of the source. The rule behind the calls is not given here.

Key:
[1] = Displacement of [3H]BFI from imidazoline I2 receptor in Sprague-Dawley rat brain membranes after 45 mins by scintillation counting; format: cell membranes, Membrane
Procedure, shortened: (§1)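 Crude P2 membranes from male Sprague–Dawley rat brain (250–280 g), 0.2–0.3 mg protein. Radioligand 1 nM: [3H]2BFI for I2, [3H]prazosin for α1, [3H]RX821002 for α2. Non-specific binding defined by 10 µM BU224 (I2), 10 µM phenylephrine (α1) or 10 µM rauwolscine (α2). 11 concentrations from 0.01 nM to 100 µM, triplicate, 45 min at RT. Filtration and scintillation counting; Ki by Cheng–Prusoff.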

[2] = target: T1, Adrenergic receptor alpha-2 (Rattus norvegicus, UniProt P22086+P19328+P22909); test: Displacement of […] from adrenoceptor alpha2 in Sprague-Dawley rat brain membranes after 45 mins by scintillation counting; format: cell membranes, Membrane; procedure, shortened: as §1
T1 sequence (P22086 whole entry): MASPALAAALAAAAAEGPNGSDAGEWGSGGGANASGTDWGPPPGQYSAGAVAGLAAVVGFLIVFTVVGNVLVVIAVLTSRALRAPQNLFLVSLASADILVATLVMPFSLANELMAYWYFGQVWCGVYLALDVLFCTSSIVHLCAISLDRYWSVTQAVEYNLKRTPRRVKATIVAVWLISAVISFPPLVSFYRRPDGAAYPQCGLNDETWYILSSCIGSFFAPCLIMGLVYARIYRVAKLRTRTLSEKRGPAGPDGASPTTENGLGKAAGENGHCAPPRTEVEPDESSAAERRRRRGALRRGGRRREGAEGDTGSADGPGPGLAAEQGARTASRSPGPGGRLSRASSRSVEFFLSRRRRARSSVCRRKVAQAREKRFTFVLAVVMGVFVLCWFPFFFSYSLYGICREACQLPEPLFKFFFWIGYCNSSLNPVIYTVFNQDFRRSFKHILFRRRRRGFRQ
T1 sequence (P19328 whole entry): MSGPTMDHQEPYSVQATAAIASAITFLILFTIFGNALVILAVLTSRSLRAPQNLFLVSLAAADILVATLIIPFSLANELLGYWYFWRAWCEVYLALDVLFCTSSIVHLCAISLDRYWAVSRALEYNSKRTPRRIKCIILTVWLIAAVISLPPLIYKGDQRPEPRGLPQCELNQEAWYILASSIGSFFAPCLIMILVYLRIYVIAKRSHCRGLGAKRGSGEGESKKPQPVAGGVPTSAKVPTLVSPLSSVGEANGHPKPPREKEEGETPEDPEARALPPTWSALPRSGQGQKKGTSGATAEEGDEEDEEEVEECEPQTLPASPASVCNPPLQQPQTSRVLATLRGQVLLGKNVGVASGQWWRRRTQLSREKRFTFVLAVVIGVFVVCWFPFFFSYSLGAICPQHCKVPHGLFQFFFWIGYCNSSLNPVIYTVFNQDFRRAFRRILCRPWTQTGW
T1 sequence (P22909 whole entry): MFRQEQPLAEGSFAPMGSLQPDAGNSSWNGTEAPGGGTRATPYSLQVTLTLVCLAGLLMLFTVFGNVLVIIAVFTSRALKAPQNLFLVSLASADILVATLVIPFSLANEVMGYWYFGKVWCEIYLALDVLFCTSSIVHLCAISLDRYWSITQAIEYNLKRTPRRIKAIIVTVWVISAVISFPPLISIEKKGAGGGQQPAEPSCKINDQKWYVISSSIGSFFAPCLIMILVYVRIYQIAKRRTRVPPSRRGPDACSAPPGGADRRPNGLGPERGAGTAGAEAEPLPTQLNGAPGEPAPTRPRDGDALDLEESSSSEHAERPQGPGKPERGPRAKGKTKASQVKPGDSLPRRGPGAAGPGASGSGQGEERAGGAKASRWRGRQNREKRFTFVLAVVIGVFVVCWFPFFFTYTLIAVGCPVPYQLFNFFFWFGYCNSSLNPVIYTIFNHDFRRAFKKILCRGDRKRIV

[3] = target: Nischarin (Rattus norvegicus, UniProt Q4G017); test: Displacement of [3H]clonidine from imidazoline I1 receptor in Sprague-Dawley rat kidney membranes after 45 mins by scintillation counting; format: cell membranes, Membrane
Chain of Nischarin (Q4G017 whole entry): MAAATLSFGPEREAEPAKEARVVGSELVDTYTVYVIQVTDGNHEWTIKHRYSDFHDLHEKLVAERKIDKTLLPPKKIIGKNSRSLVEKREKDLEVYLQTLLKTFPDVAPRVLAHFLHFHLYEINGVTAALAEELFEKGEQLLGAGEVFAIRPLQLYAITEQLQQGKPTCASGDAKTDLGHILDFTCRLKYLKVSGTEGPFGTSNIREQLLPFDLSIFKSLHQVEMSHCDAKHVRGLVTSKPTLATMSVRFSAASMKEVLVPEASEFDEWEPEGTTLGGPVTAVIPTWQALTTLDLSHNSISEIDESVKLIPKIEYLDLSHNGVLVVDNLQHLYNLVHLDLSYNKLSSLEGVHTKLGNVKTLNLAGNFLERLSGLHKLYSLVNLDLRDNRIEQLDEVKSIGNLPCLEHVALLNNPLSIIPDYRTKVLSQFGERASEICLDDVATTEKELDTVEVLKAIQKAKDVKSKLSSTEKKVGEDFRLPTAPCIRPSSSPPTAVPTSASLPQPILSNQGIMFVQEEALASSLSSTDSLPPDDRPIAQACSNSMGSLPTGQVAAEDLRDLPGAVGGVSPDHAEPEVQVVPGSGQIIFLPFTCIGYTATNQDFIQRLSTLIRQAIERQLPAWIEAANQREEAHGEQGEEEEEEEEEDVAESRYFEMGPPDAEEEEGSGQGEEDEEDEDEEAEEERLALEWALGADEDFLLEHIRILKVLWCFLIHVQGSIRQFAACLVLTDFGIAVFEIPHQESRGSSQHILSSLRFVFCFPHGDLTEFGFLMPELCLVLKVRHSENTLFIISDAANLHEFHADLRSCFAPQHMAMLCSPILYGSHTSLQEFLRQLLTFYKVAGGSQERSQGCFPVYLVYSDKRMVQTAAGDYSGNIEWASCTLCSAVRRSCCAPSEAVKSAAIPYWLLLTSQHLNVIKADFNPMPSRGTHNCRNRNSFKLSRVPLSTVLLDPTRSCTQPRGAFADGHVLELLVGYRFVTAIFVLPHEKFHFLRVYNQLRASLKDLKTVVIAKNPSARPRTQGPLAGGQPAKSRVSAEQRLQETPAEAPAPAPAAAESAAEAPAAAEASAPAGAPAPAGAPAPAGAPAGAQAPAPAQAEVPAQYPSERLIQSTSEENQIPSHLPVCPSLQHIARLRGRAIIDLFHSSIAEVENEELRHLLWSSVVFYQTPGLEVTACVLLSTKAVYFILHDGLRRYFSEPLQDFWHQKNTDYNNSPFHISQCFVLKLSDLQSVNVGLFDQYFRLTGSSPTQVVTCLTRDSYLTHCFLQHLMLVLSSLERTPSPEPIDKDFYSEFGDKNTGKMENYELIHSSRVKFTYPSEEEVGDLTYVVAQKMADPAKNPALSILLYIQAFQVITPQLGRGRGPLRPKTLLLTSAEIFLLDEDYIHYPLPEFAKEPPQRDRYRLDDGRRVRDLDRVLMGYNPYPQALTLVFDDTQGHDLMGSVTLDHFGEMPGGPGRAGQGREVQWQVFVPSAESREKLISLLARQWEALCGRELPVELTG
Procedure, shortened: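 Crude P2 membranes from male Sprague–Dawley rat kidney, 0.2–0.5 mg protein. […] Specific binding defined by 10 µM rilmenidine. 11 concentrations from 0.01 to 100 µM, 50 mM Tris-HCl pH 7.4, 45 min at RT. Filtration and scintillation counting; IC50.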

[4] = target: T2, Adrenergic receptor alpha-1 (Rattus norvegicus, UniProt P15823+P23944+P43140); test: Displacement of [3H]prazosin from adrenoceptor alpha1 in Sprague-Dawley rat brain after 45 mins by scintillation counting; procedure, shortened: as §1
T2 sequence (P15823 whole entry): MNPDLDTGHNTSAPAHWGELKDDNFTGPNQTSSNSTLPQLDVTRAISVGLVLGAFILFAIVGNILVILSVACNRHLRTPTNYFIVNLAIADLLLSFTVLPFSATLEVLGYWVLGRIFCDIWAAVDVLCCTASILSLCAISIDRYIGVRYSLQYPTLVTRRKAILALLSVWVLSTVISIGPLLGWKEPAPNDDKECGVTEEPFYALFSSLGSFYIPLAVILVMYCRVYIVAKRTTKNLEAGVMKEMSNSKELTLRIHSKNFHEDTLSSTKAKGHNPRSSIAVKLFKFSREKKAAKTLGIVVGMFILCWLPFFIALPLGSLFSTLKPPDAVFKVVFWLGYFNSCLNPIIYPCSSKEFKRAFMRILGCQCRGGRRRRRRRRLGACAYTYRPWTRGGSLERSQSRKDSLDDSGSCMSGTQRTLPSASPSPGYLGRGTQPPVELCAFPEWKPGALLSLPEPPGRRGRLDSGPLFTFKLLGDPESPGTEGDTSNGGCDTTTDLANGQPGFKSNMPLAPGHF
T2 sequence (P23944 whole entry): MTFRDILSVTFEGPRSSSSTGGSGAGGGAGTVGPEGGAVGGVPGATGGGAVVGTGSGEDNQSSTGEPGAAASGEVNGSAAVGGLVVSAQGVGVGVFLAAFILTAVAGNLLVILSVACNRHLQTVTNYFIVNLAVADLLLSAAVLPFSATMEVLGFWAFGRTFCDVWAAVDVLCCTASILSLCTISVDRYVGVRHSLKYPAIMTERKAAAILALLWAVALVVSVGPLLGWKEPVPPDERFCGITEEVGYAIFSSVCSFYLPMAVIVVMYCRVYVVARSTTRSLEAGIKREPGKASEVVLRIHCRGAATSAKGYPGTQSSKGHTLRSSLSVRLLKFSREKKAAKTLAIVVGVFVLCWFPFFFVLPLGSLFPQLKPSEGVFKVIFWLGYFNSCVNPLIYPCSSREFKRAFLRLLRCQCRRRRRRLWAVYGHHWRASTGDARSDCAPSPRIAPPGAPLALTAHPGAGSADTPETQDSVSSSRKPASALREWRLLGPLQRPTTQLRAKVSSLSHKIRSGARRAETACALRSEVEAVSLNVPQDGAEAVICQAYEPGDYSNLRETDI
T2 sequence (P43140 whole entry): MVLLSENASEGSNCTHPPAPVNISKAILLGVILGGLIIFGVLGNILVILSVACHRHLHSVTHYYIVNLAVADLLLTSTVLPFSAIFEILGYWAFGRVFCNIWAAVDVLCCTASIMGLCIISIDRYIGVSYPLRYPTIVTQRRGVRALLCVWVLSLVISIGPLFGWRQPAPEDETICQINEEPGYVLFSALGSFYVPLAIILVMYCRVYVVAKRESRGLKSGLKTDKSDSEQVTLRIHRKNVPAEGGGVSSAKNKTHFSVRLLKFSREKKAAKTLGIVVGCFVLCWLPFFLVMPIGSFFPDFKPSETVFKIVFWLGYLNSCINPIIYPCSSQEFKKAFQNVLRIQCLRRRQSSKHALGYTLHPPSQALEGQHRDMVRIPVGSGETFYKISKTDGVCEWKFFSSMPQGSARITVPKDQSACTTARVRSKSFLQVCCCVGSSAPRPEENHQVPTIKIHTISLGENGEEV

[5] = target: T3, Alpha-2A adrenergic receptor (Homo sapiens) (UniProt P08913); test: Agonist activity at human adrenoceptor alpha2A expressed in CHOK1 cells assessed as stimulation of agonist-induced [35S]GTPgammaS binding by scintillation counting assay relative to noradrenaline; format: functional, cell-based; conditions: CHO-K1
T3 sequence (whole entry): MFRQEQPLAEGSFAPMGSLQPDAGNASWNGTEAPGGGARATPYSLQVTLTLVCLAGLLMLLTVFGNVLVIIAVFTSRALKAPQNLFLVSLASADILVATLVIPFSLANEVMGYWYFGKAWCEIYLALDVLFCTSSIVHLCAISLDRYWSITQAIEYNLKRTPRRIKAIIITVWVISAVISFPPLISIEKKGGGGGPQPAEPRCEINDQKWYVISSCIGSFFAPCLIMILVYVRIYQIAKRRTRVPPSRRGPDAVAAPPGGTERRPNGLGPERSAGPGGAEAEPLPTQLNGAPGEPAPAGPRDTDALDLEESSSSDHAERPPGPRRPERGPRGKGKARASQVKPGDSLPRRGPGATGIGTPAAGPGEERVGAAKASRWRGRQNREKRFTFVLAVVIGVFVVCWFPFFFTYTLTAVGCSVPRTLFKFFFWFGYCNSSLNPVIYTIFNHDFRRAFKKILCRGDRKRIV
Procedure, shortened: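 Membranes from CHO-K1 cells stably expressing human α2A-adrenoceptor; 5 µg protein incubated with serial dilutions of agonist and 0.1 nM [35S]GTPγS in Tris buffer pH 7.4 with 1 µM GDP, MgCl2, NaCl, 30 min at RT. Filtered and counted by scintillation. EC50 and intrinsic activity relative to noradrenaline; means from 3 independent experiments.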

[6] = organism: Rattus norvegicus; test: Displacement of [3H]BFI from imidazoline I2 in Sprague-Dawley rat brain membranes at 1 X 10^6 after 45 mins by scintillation counting; format: cell membranes; conditions: Membrane

SMILES: Cc1cc2ncn(CC3=NCCN3)c2cc1C.Cl.Cl
Ki [1]: 28 µM | Ki [2]: 2.26 µM | IC50 [3]: 74 µM | Ki [4]: 1.5 µM

SMILES: NC[C@H](O)c1ccc(O)c(O)c1
Emax [5]: 100%

SMILES: Cl.c1ccc2c(c1)nnn2CC1=NCCN1
Ki [1]: 0.81 µM | Ki [2]: 5.11 µM | IC50 [3]: 56.8 µM | Ki [4]: 1.34 µM

SMILES: Cc1nn(CC2=NCCN2)c2ccccc12.Cl.Cl
Ki [1]: 0.359 µM | Ki [2]: 0.435 µM | IC50 [3]: 21.3 µM | Ki [4]: 0.095 µM

SMILES: Cc1ccc2c(cnn2CC2=NCCN2)c1.Cl.Cl
Ki [1]: 0.022 µM | Ki [2]: 0.268 µM | IC50 [3]: 45.4 µM | Ki [4]: 0.363 µM

SMILES: Cc1nc2ccccc2n1CC1=NCCN1.Cl.Cl
Ki [2]: 1.02 µM | IC50 [3]: 9.39 µM | Ki [4]: 1.29 µM | Activity [6]: inactive

SMILES: COc1cccc2c1cnn2CC1=NCCN1.Cl.Cl
Ki [1]: 0.382 µM | Ki [2]: 0.305 µM | IC50 [3]: 32.9 µM | Ki [4]: 1.67 µM

SMILES: Cl.Cl.c1ccc(Cc2nc3ccccc3n2CC2=NCCN2)cc1
Ki [2]: 11.2 µM | IC50 [3]: 21 µM | Ki [4]: 30.9 µM | Activity [6]: inactive

SMILES: Cc1cc2nnn(CC3=NCCN3)c2cc1C.Cl.Cl
Ki [1]: 26.3 µM | Ki [2]: 1.56 µM | IC50 [3]: 16.8 µM | Ki [4]: 8.04 µM

SMILES: CCc1nc2ccccc2n1CC1=NCCN1.Cl.Cl
Ki [1]: 34.1 µM | Ki [2]: 5 µM | IC50 [3]: 44.2 µM | Ki [4]: 5.5 µM

SMILES: Cc1cc2nn(CC3=NCCN3)nc2cc1C.Cl.Cl
Ki [1]: 0.233 µM | Ki [2]: 1.32 µM | IC50 [3]: 0.646 µM | Ki [4]: 6.07 µM

SMILES: Cc1cccc2nn(CC3=NCCN3)nc12.Cl.Cl
Ki [1]: 0.078 µM | Ki [2]: 0.499 µM | IC50 [3]: 48.8 µM | Ki [4]: 1.54 µM

SMILES: Cc1cccc2c1cnn2CC1=NCCN1.Cl
Ki [1]: 0.116 µM | Ki [2]: 0.197 µM | IC50 [3]: 12.9 µM | Ki [4]: 0.409 µM

SMILES: Cl.Fc1cccc2cnn(CC3=NCCN3)c12
Ki [1]: 0.156 µM | Ki [2]: 0.0126 µM | IC50 [3]: 16.4 µM | Ki [4]: 0.107 µM

SMILES: Cl.Cl.c1ccc2c(c1)ncn2CC1=NCCN1
Ki [1]: 6.1 µM | Ki [2]: 3.25 µM | IC50 [3]: 43.9 µM | Ki [4]: 0.929 µM

Ki [2]: 7.44 µM | IC50 [3]: 28.1 µM | Ki [4]: 1.11 µM | Activity [6]: inactive
SMILES: Cl.Cl.c1ccc(-c2nc3ccccc3n2CC2=NCCN2)cc1

SMILES: Cc1cccc2c1ncn2CC1=NCCN1.Cl.Cl
Ki [1]: 24.4 µM | Ki [2]: 0.273 µM | IC50 [3]: 77.7 µM | Ki [4]: 1.5 µM

SMILES: Cl.Clc1cccc2c1cnn2CC1=NCCN1
Ki [1]: 2.85 µM | Ki [2]: 0.13 µM | IC50 [3]: 5.15 µM | Ki [4]: 0.187 µM

SMILES: CCc1nc2cc(C)c(C)cc2n1CC1=NCCN1.Cl.Cl
Ki [1]: 0.081 µM | Ki [2]: 7.41 µM | IC50 [3]: 93.3 µM | Ki [4]: 12.9 µM
